Source: ChEMBL document CHEMBL5352507, “Discovery of a Pan-Melanocortin Receptor Antagonist [Ac-DPhe(pI)-Arg-Nal(2')-Orn-NH2] at the MC1R, MC3R, MC4R, and MC5R that Mediates an Increased Feeding Response in Mice and a 40-Fold Selective MC1R Antagonist [Ac-DPhe(pI)-DArg-Nal(2')-Arg-NH2]” (J Med Chem, 2023)
Activity calls are given as the source filed them. The rule behind the calls is not given here. Bridge positions count the residues as written; N and C are the ends. Square brackets hold non-standard residues; d marks the D form. Peptide text beside a SMILES is read from it. dPhe(4-I) = N[C@H](Cc1ccc(I)cc1)C(=O)O; 2Nal = N[C@@H](Cc1ccc2ccccc2c1)C(=O)O; hArg = N=C(N)NCCCC[C@H](N)C(=O)O; Cit = NC(=O)NCCC[C@H](N)C(=O)O; Orn = NCCC[C@H](N)C(=O)O; Dab = NCC[C@H](N)C(=O)O; Dap = NC[C@H](N)C(=O)O

Experiments:
Melanocortin receptor 5 [1] = target: T1, Melanocortin receptor 5 (Mus musculus, UniProt P41149); test: Binding affinity to mouse MC5R expressed in HEK293 cells coexpressing CRE/beta-galactosidase assessed as inhibition constant; assay type: cell-based
[2] = target: Melanocyte-stimulating hormone receptor (Homo sapiens, UniProt Q01726); test: Binding affinity to human MC1R
Melanocortin receptor 5 [3] = target: T1, Melanocortin receptor 5; test: Agonist activity against mouse MC5R expressed in HEK293 cells assessed as increase in cAMP level incubated for 2 hrs by AlphaScreen assay; assay type: functional, cell-based
Melanocortin receptor 3 [4] = target: T2, Melanocortin receptor 3 (Mus musculus, UniProt P33033); test: Agonist activity against mouse MC3R expressed in HEK293 cells assessed as increase in cAMP level incubated for 2 hrs by AlphaScreen assay; assay type: functional, cell-based
Melanocortin receptor 4 [5] = target: T3, Melanocortin receptor 4 (Mus musculus, UniProt P56450); test: Agonist activity against mouse MC4R expressed in HEK293 cells assessed as increase in cAMP level incubated for 2 hrs by AlphaScreen assay; assay type: functional, cell-based
[6] = target: T4, Melanocyte-stimulating hormone receptor (Mus musculus, UniProt Q01727); test: Agonist activity against mouse MC1R expressed in HEK293 cells assessed as increase in cAMP level incubated for 2 hrs by AlphaScreen assay; assay type: functional, cell-based
Melanocortin receptor 4 [7] = target: T3, Melanocortin receptor 4; test: Binding affinity to mouse MC4R expressed in HEK293 cells assessed as inhibition constant by schild plot analysis; assay type: cell-based
[8] = target: T4, Melanocyte-stimulating hormone receptor; test: Partial agonist activity against mouse MC1R expressed in HEK293 cells assessed as increase in cAMP level incubated for 2 hrs by AlphaScreen assay; assay type: functional, cell-based
Melanocortin receptor 3 [9] = target: T2, Melanocortin receptor 3; test: Binding affinity to mouse MC3R expressed in HEK293 cells assessed as inhibition constant by schild plot analysis; assay type: cell-based
Mus musculus [10] = test: In vivo antagonist activity MC4R in wild type C57BL/6J mouse assessed as increase in food intake at 10 nmol per mouse, IT administered directly into the spinal canal and measured for 4 to 6 hrs; assay type: functional, organism-based; conditions: time 4-6 hrs
Method in brief: (§1)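 Wild-type male and female mice (mixed 129/Sv×C57BL/6J, in-house colony) on a reversed 12-h light/dark cycle with chow ad libitum. Crossover design with 6–7 days between treatments. […] Cumulative food intake weighed at 0–72 h. n ≥ 8 per group; two-way ANOVA against vehicle.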

Mus musculus [11] = test: In vivo antagonist activity MC4R in wild type C57BL/6J mouse assessed as increase in food intake at 15 nmol per mouse, IT administered directly into the spinal canal and measured for 2 to 6 hrs; assay type: functional, organism-based; conditions: time 2-6 hrs; method in brief: as §1
Mus musculus [12] = test: In vivo antagonist activity MC4R in wild type C57BL/6J mouse assessed as increase in food intake at 10 to 15 nmol per mouse, IT administered directly into the spinal canal and measured for 24 hrs; assay type: functional, organism-based; conditions: dose 10-15 nmol; method in brief: as §1
[13] = Toxicity in C57BL/6J mouse assessed as reduction in body weight at 10 to 15 nmol per mouse, IT measured for 24 to 48 hrs; conditions: in vivo, other, dose lower 10 nmol, time lower 24 hrs, dose upper 15 nmol, time upper 48 hrs
Method in brief: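 Wild-type male and female mice (129/Sv×C57BL/6J) in a crossover design, given 10 or 15 nmol intrathecally in 5 μL DMSO/water vehicle. Body weight recorded at 0, 24 and 48 h and compared with vehicle-treated controls.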

Melanocortin receptor 5 [14] = target: T1, Melanocortin receptor 5; test: Binding affinity to mouse MC5R expressed in HEK293 cells assessed as inhibition constant by schild plot analysis; assay type: cell-based
[15] = target: T4, Melanocyte-stimulating hormone receptor; test: Binding affinity to mouse MC1R expressed in HEK293 cells assessed as inhibition constant by schild plot analysis; assay type: cell-based
[16] = target: T4, Melanocyte-stimulating hormone receptor; test: Binding affinity to mouse MC1R expressed in HEK293 cells coexpressing CRE/beta-galactosidase assessed as inhibition constant; assay type: cell-based

T3 sequence (P56450 whole entry): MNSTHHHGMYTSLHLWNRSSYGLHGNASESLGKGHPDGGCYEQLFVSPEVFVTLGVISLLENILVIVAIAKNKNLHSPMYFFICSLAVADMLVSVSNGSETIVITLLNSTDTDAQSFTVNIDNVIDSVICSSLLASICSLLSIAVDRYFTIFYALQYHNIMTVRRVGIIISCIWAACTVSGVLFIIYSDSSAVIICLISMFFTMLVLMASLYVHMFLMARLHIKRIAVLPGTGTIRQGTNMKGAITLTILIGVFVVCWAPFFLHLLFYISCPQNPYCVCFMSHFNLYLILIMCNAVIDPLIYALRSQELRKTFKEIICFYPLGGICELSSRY
T4 sequence (Q01727 whole entry): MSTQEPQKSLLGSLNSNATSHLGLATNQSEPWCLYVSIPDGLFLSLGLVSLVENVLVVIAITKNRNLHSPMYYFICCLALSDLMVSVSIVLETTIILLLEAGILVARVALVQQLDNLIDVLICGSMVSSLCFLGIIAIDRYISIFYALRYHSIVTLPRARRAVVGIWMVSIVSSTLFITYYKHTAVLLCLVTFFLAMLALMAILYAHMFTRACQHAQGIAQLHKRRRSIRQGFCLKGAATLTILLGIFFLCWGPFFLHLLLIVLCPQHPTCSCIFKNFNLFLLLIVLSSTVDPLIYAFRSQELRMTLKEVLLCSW
T1 sequence (P41149 whole entry): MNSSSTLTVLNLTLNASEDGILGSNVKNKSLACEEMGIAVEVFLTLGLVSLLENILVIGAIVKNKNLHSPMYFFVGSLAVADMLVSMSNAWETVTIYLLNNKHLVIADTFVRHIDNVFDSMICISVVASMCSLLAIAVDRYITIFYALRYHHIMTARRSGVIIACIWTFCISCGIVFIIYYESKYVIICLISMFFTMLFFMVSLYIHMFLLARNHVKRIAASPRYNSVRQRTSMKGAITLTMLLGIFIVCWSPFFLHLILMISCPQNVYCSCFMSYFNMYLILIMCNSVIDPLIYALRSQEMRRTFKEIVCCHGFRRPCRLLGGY
T2 sequence (P33033 whole entry): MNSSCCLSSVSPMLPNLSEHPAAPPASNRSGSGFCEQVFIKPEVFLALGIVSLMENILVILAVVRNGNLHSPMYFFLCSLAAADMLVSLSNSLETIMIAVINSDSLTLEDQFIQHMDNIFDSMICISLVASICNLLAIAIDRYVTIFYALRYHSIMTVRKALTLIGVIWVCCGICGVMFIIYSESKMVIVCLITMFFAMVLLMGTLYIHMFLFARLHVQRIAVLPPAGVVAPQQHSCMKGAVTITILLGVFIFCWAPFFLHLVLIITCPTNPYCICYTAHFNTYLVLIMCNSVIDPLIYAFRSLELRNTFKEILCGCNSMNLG
Chain of Melanocyte-stimulating hormone receptor (Homo sapiens, UniProt Q01726) (Q01726 whole entry): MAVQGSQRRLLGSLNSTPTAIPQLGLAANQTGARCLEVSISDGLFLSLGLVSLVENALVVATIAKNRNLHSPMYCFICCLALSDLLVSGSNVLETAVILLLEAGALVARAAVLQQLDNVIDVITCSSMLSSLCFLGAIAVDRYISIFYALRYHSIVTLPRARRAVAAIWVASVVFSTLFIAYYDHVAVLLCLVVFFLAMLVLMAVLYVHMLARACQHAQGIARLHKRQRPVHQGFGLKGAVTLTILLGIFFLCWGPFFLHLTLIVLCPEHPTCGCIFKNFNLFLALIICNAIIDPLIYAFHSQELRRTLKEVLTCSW

SMILES | EC50 (Melanocortin receptor 5 [3]) [µM] | EC50 (Melanocortin receptor 3 [4]) [µM] | EC50 (Melanocortin receptor 4 [5]) [µM] | also measured
CCCC[C@H](NC(C)=O)C(=O)N[C@H]1CC(=O)NCCCC[C@@H](C(N)=O)NC(=O)[C@@H](Cc2ccc3ccccc3c2)NC(=O)[C@H](CCCNC(=N)N)NC(=O)[C@@H](Cc2ccc3ccccc3c2)NC(=O)[C@H](Cc2cn(C)cn2)NC1=O |  |  |  | Ki (Melanocortin receptor 5 [1]): 0.063 µM
CC(C)[C@H](NC(=O)[C@@H]1CCC(=O)NCC(=O)N[C@@H](C2CCCC2)C(=O)N[C@H](Cc2ccc3ccccc3c2)C(=O)N[C@@H](CCCNC(=N)N)C(=O)N[C@@H](Cc2c[nH]c3ccccc23)C(=O)N1)C(=O)N[C@H](C(=O)NCC(N)=O)C(C)C |  |  |  | Ki [2]: 0.053 µM
CC(=O)N[C@H](Cc1ccc(I)cc1)C(=O)N[C@@H](CCC(=O)O)C(=O)N[C@@H](Cc1ccc2ccccc2c1)C(=O)N[C@@H](CCCNC(=N)N)C(N)=O (Ac-[dPhe(4-I)]E[2Nal]R-NH2) | > 100 | > 100 | > 100 | EC50 [6]: > 100 µM
CC(=O)N[C@H](Cc1ccc(I)cc1)C(=O)N[C@@H](Cc1c[nH]cn1)C(=O)N[C@@H](Cc1ccc2ccccc2c1)C(=O)N[C@@H](CCCNC(=N)N)C(N)=O (Ac-[dPhe(4-I)]H[2Nal]R-NH2) | > 100 |  | > 100 | Ki (Melanocortin receptor 4 [7]): 0.1 µM
CC(=O)N[C@H](Cc1ccc(I)cc1)C(=O)N[C@@H](CCCCN)C(=O)N[C@@H](Cc1ccc2ccccc2c1)C(=O)N[C@@H](CCCNC(=N)N)C(N)=O (Ac-[dPhe(4-I)]K[2Nal]R-NH2) |  |  | > 100 | 
CC(=O)N[C@H](Cc1ccc(I)cc1)C(=O)N[C@@H](CCCNC(=N)N)C(=O)N[C@@H](Cc1ccc2ccccc2c1)C(=O)N[C@@H](Cc1c[nH]cn1)C(N)=O (Ac-[dPhe(4-I)]R[2Nal]H-NH2) | > 100 |  | > 100 | EC50 [8]: 0.4 µM; Ki (Melanocortin receptor 3 [9]): 0.1 µM
CC(=O)N[C@H](Cc1ccc(I)cc1)C(=O)N[C@@H](CCCNC(=N)N)C(=O)N[C@@H](Cc1ccc2ccccc2c1)C(=O)N[C@@H](CCCNC(N)=O)C(N)=O (Ac-[dPhe(4-I)]R[2Nal][Cit]-NH2) | > 100 | > 100 | > 100 | EC50 [6]: > 100 µM
CC(=O)N[C@H](Cc1ccc(I)cc1)C(=O)N[C@@H](CCCNC(=N)N)C(=O)N[C@@H](Cc1ccc2ccccc2c1)C(=O)N[C@@H](CCN)C(N)=O (Ac-[dPhe(4-I)]R[2Nal][Dab]-NH2) | > 100 | > 100 | > 100 | EC50 [8]: 1.1 µM
CC(=O)N[C@H](Cc1ccc(I)cc1)C(=O)N[C@@H](CCCNC(=N)N)C(=O)N[C@@H](Cc1ccc2ccccc2c1)C(=O)N[C@@H](CN)C(N)=O (Ac-[dPhe(4-I)]R[2Nal][Dap]-NH2) | > 100 | > 100 | > 100 | 
CC(=O)N[C@H](Cc1ccc(I)cc1)C(=O)N[C@@H](CCCNC(=N)N)C(=O)N[C@@H](Cc1ccc2ccccc2c1)C(=O)N[C@@H](CCCN)C(N)=O (Ac-[dPhe(4-I)]R[2Nal][Orn]-NH2) |  |  |  | Activity (Mus musculus [10]): Active; Activity (Mus musculus [11]): Active; Activity (Mus musculus [12]): inactive; Activity [13]: Non-Toxic
CC(=O)N[C@H](Cc1ccc(I)cc1)C(=O)N[C@@H](CCCNC(=N)N)C(=O)N[C@@H](Cc1ccc2ccccc2c1)C(=O)N[C@@H](CCCCNC(=N)N)C(N)=O (Ac-[dPhe(4-I)]R[2Nal][hArg]-NH2) | > 100 | > 100 | > 100 | Ki (Melanocortin receptor 5 [14]): 1 µM
CC(=O)N[C@H](Cc1ccc(I)cc1)C(=O)N[C@@H](CCCNC(N)=O)C(=O)N[C@@H](Cc1ccc2ccccc2c1)C(=O)N[C@@H](CCCNC(=N)N)C(N)=O (Ac-[dPhe(4-I)][Cit][2Nal]R-NH2) | > 100 |  | > 100 | 
CC(=O)N[C@H](Cc1ccc(I)cc1)C(=O)N[C@@H](CN)C(=O)N[C@@H](Cc1ccc2ccccc2c1)C(=O)N[C@@H](CCCNC(=N)N)C(N)=O (Ac-[dPhe(4-I)][Dap][2Nal]R-NH2) | > 100 | > 100 | > 100 | EC50 [6]: > 100 µM; Ki [15]: 0.1 µM
CC(=O)N[C@H](Cc1ccc(I)cc1)C(=O)N[C@@H](CCCN)C(=O)N[C@@H](Cc1ccc2ccccc2c1)C(=O)N[C@@H](CCCNC(=N)N)C(N)=O (Ac-[dPhe(4-I)][Orn][2Nal]R-NH2) | > 100 | > 100 | > 100 | Ki (Melanocortin receptor 4 [7]): 0.1 µM
CC(=O)N[C@H](Cc1ccc(I)cc1)C(=O)N[C@H](CCCCN)C(=O)N[C@@H](Cc1ccc2ccccc2c1)C(=O)N[C@@H](CCCNC(=N)N)C(N)=O (Ac-[dPhe(4-I)][dK][2Nal]R-NH2) |  |  | > 100 | EC50 [6]: > 100 µM
C[C@@H]1NC(=O)[C@H](CC(N)=O)NC(=O)[C@H](Cc2ccccc2)NC(=O)[C@H](Cc2ccccc2)NC(=O)[C@H](CCCN=C(N)N)NC(=O)[C@@H](NC(=O)[C@@H](N)Cc2ccc(O)cc2)CCC(=O)NC[C@@H](C(=O)N[C@@H](Cc2ccc(O)cc2)C(N)=O)NC(=O)[C@H](Cc2ccccc2)NC1=O (H-YERFFNAF[Dap]Y-NH2; lactam 2-9) |  |  |  | Ki [16]: 1.2 µM
